Assay [1] has as its system Tumor Cell line. Put plainly: Drug molar concentration required to inhibit 50% of human tumor cell growth. The format is functional. Summed up: (§1)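 NCI panel of 54 human tumor lines from eight cancer types, mostly seeded at 20 000 cells/well. Cells were preincubated 24 h without drug, then exposed to five 10-fold dilutions for 48 h, fixed and stained with sulforhodamine B, and read spectrophotometrically. Versus control, GI50 (50% growth inhibition), TGI (0% growth) and LC50 (−50% growth) were calculated; mean graph midpoints average all lines.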

Assay [2] concerns Tumor Cell line. Nature of the assay: Drug concentration required to inhibit total cell growth. The class given is functional, Homo sapiens. The conditions noted are these: read-out: Log TGI (converted). Put shortly: as §1
The test system of assay [3] is KB. Put plainly: Cytotoxicity against KB cells after a 3 day incubation. The format is functional, Homo sapiens. The conditions noted are these: read-out: ID50 (the source's name). Summed up: (§2)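 KB cells (parental ATCC line and resistant variants) exposed to drug at five concentrations […] for 3 days. ID50 is the concentration giving 50% reduction in cell number, derived from the degree of inhibition at the five concentrations.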

Assay [4] addresses T1, DNA topoisomerase II (Homo sapiens) (UniProt P11388+Q02880). Nature of the assay: 50% inhibition of human DNA topoisomerase II. The format is protein assay.
For assay [5], the target named is T1, DNA topoisomerase II (Homo sapiens). Nature of the assay: 50% inhibition of human DNA topoisomerase II was measured. The format is protein assay.
The subject of assay [6] is KB. Put plainly: 50% reduction in the number of KB ATCC cells. The class given is functional. The conditions noted are these: Homo sapiens, read-out: ID50 (the source's name). Put shortly:
as §2

Assay [7] relates to KB. Put plainly: 50% reduction in the number of KB 7D (topoisomerase II, aMDR) resistant variant. The conditions noted are these: Homo sapiens, KB; read-out: ID50 (the source's name). The format is functional, Homo sapiens. Summed up: as §2
The test system of assay [8] is KB. Put plainly: 50% reduction in the number of KB V20C resistant variant. The format is functional, Homo sapiens. The conditions noted are these: Homo sapiens, KB; read-out: ID50 (the source's name). Put shortly:
as §2

In assay [9] the test system is Tumor Cell line. Put plainly: Drug concentration required to cause 50% cell death. The conditions noted are these: Homo sapiens, Tumor Cell line. The class given is functional, Homo sapiens. Summed up:
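NCI in vitro panel of 54 human tumor cell lines from eight cancer types, mostly seeded at 20 000 cells/well and preincubated 24 h without drug. Five 10-fold dilutions were then added for a further 48 h. Cells were fixed in situ and stained with sulforhodamine B, and bound dye was read spectrophotometrically. LC50 (−50% growth versus control) was taken from five-point dose-response curves and reported as the log10 mean-graph midpoint across lines.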

In assay [10] the test system is Nucleic Acid. Put plainly: Percentage inhibition of cellular protein-DNA complex formation. The class given is functional. The conditions noted are these: Homo sapiens.

Each structure is given as a SMILES string. Where “and” joins values, the source holds several entries; their conditions need not be identical. Equal entries are not always repeated.

In general, GI50 refers to the concentration giving 50% growth inhibition. Read a low GI50 as greater sensitivity of the cells. The TGI is the concentration giving total growth inhibition. In general, LC50 refers to the concentration that kills 50% of the test population. Read a low LC50 as a more lethal substance.

Turning to `CCOC(=O)N1CCC(N[C@@H]2c3cc4c(cc3[C@@H](c3cc(OC)c(O)c(OC)c3)[C@H]3C(=O)OC[C@@H]32)OCO4)CC1` [listing 1 of 2 here], in assay [1], the GI50 was 1780 nM. In [2], the TGI is 8130 nM. In addition, the IC50 in assay [3] is 1130 nM.
For the compound `COc1cc([C@@H]2c3cc4c(cc3[C@@H](NC3CCN(Cc5ccccc5)CC3)[C@H]3COC(=O)[C@H]23)OCO4)cc(OC)c1O`, the ID50 in assay [4] is 100000 nM; in [5], 50000 nM.
As for `COc1cc([C@@H]2c3cc4c(cc3[C@@H](NCCN(C)C)[C@H]3COC(=O)[C@H]23)OCO4)cc(OC)c1O` [listing 1 of 2 here], the IC50 in [6] turned out to be 400 nM; in [7] it was 680 nM; in assay [8], 440 nM; in assay [3] (Homo sapiens, KB, 72 h), 400 nM. Growth in assay [1] (Homo sapiens, Tumor Cell line) was halved (GI50) at 155 nM. Further, the TGI in assay [2] (Homo sapiens, Tumor Cell line) is 1480 nM. In [9], the LC50 was 15100 nM.
As for `CCOC(=O)N1CCC(N[C@@H]2c3cc4c(cc3[C@@H](c3cc(OC)c(O)c(OC)c3)[C@H]3C(=O)OC[C@@H]32)OCO4)CC1` [listing 2 of 2 here], halving of growth in assay [1] (Homo sapiens, Tumor Cell line) (GI50) required 1350 nM. Further, in [2] (Homo sapiens, Tumor Cell line), the total growth inhibition concentration (TGI) was 7760 nM. In addition, the IC50 in assay [3] (Homo sapiens, KB, 72 h) was 740 nM.
`COc1cc([C@@H]2c3cc4c(cc3[C@@H](NCCN(C)C)[C@H]3COC(=O)[C@H]23)OCO4)cc(OC)c1O` [listing 2 of 2 here]: the ID50 in assay [4] stood at 25000 nM. In addition, the Complex formation in assay [10] is 203% and 183%.
